Source: ChEMBL document CHEMBL3797152, “Minimum structural requirements for cell membrane leakage-mediated anti-MRSA activity of macrocyclic bis(bibenzyl)s” (2016)
In brackets after ≈: the same amount, converted by molar mass. Activity calls are given as the source filed them. No cut-off for these calls is given here.

Tests used:
[1] = test system: Staphylococcus aureus; assay: Antimicrobial activity against 2-phenoxyphenol/methicillin-resistant Staphylococcus aureus after 18 to 20 hrs by liquid microdilution method; assay type: functional
[2] = test system: Staphylococcus aureus; assay: Antimicrobial activity against methicillin-resistant Staphylococcus aureus N315 after 18 to 20 hrs by liquid microdilution method; assay type: functional
[3] = test system: Staphylococcus aureus; assay: Antimicrobial activity against methicillin-resistant Staphylococcus aureus OM481 clinical isolate after 18 to 20 hrs by liquid microdilution method; assay type: functional
[4] = test system: Staphylococcus aureus; assay: Increase in cytoplasmic membrane permeability in Staphylococcus aureus N315 cells assessed as influx of EtBr by fluorescence assay; assay type: functional, organism-based
Summary of the method: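 Energized S. aureus N315 cells; EtBr uptake followed as rise in fluorescence (excitation 530 nm, emission 600 nm) immediately after adding test compound.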

[5] = test system: Staphylococcus aureus; assay: Increase in cytoplasmic membrane permeability in Staphylococcus aureus N315 cells assessed as efflux of EtBr by fluorescence assay; assay type: functional, organism-based
Summary of the method: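 EtBr-loaded S. aureus N315 cells; EtBr release followed as fall in fluorescence (excitation 530 nm, emission 600 nm) after adding test compound.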

[6] = test system: Staphylococcus aureus; assay: Effect on membrane permeability assessed as increase in intracellular sodium levels in Staphylococcus aureus N315 cells by ICP-OES analysis; assay type: functional, organism-based
[7] = test system: Staphylococcus aureus; assay: Effect on membrane permeability assessed as decrease in intracellular potassium levels in Staphylococcus aureus N315 cells by ICP-OES analysis; assay type: functional, organism-based
[8] = test system: Staphylococcus aureus; assay: Bactericidal activity against Staphylococcus aureus N315 cells assessed as reduction of bacterial burden at 4 times MIC up to 24 hrs; assay type: functional, organism-based
Summary of the method: (§1)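 S. aureus N315 (MRSA strain) survival assay: compound added at 1× or 4× its MIC, with MIC determined by liquid microdilution. Read-out is the number of viable cells remaining over time after addition.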

[9] = test system: Staphylococcus aureus; assay: Bactericidal activity against Staphylococcus aureus N315 cells assessed as reduction of bacterial burden at MIC up to 24 hrs; assay type: functional; summary of the method: as §1

Structure (SMILES) | MIC [1] [µg/mL] | MIC [2] [µg/mL] | MIC [3] [µg/mL] | Activity [4] | Activity [5] | Activity [6] | Activity [7] | Activity [8] | Activity [9] [log10CFU/ml]
Cc1cc(O)ccc1-c1ccc(CCc2ccccc2)cc1O | 16 (≈ 52.6 µM) | 16 (≈ 52.6 µM) | 16 (≈ 52.6 µM) | Active | Active |  |  |  | 
Oc1ccc(CCc2cccc(O)c2)cc1 [LUNULARIN] | > 128 | > 128 | > 128 |  |  |  |  |  | 
Oc1ccccc1Oc1ccccc1 | > 128 | 8 (≈ 43 µM) | 8 (≈ 43 µM) |  |  |  |  |  | 
Oc1ccc(-c2ccccc2O)cc1 | > 128 | > 128 | > 128 |  |  |  |  |  | 
Oc1ccc(-c2ccc(CCc3ccccc3)cc2O)c(CCc2ccccc2)c1 | 8 (≈ 20.3 µM) | 8 (≈ 20.3 µM) | 8 (≈ 20.3 µM) | Active | Active | Active | Active | Active | 3
Oc1ccc2c(c1)CCc1cccc(c1)-c1cccc(c1)CCc1ccc-2c(O)c1 | 0.5 (≈ 1.27 µM) | 0.5 (≈ 1.27 µM) | 0.5 (≈ 1.27 µM) |  |  |  |  |  | 
Oc1ccc2c(c1)CCc1ccc(cc1)Oc1cc(ccc1O)CCc1ccc-2c(O)c1 [RICCARDI C] | 2 (≈ 4.71 µM) | 2 (≈ 4.71 µM) | 2 (≈ 4.71 µM) |  |  |  |  |  | 
